Laboratory results taken from ChEMBL document CHEMBL4033795, “Design, Synthesis, and Structure-Activity Relationship Study of 2-Oxo-3,4-dihydropyrimido[4,5- d]pyrimidines as New Colony Stimulating Factor 1 Receptor (CSF1R) Kinase Inhibitors” (J Med Chem, 2018).

How the values were obtained:
[1] = biological target: Macrophage colony-stimulating factor 1 receptor (Homo sapiens, UniProt P07333); experiment: Inhibition of recombinant human His-tagged CSF1R cytoplasmic domain (538 to 910 residues) expressed in baculovirus using tyr4 peptide as substrate after 1 hr by FRET-based Z'-Lyte assay
Chain of Macrophage colony-stimulating factor 1 receptor (P07333 whole entry, the tested form may be a part): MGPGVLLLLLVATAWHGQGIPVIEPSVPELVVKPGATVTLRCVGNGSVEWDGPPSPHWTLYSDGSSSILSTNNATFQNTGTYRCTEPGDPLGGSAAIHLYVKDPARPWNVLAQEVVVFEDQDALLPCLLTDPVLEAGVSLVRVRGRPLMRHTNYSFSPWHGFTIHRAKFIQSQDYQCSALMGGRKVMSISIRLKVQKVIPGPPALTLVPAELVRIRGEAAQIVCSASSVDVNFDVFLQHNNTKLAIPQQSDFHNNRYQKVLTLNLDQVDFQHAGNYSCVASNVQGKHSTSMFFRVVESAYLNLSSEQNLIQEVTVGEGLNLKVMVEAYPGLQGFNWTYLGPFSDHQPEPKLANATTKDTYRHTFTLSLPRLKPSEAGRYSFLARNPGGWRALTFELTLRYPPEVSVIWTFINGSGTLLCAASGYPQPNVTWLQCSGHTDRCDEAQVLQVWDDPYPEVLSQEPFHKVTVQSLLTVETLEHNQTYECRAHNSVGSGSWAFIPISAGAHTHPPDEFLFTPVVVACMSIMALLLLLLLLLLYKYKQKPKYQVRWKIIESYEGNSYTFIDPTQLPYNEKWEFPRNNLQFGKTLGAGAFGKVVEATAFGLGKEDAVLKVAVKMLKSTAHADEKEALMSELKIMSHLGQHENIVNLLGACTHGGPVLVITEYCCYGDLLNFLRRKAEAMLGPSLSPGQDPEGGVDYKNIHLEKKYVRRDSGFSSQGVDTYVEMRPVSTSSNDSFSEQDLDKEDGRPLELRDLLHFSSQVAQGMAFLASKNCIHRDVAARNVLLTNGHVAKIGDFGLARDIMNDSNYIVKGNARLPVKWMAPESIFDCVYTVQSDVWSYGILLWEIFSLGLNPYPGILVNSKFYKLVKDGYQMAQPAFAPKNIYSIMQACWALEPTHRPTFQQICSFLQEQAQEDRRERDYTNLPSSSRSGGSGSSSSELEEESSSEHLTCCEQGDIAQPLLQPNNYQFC
Procedure, shortened: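 Z′-Lyte FRET assay with CSF1R or EGFR and 2 μM Tyr4 peptide substrate in 1× kinase buffer. ATP was supplied as a 100 μM solution, a stock and not the final concentration. Compounds were 3-fold serially diluted in DMSO. Reaction ran 1 h at room temperature, followed by 1 h development and a stop reagent. Phospho-peptide, no-ATP and DMSO controls were included. IC50 by curve fitting; mean of at least three independent experiments.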

[2] = AUC (0 to infinity) in Sprague-Dawley rat at 5 mg/kg, iv measured up to 72 hrs by LC/MS analysis; assay type: ADME, organism-based; parameters: dose 5 mg/kg, time infinity, route intravenous; conditions: in vivo
Procedure, shortened: (§1)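 Male Sprague-Dawley rats, 4–6 weeks old, acclimatised 1 week, were dosed iv at 5 mg/kg or by oral gavage at 25 mg/kg. Vehicle was 2% DMSO, 4% EtOH, 4% castor oil, 90% H2O. Blood was drawn by orbital sinus puncture from 2 min to 72 h into heparinized tubes. Plasma was assayed by LC/MS with propranolol as internal standard. Three animals per group.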

[3] = Half life in Sprague-Dawley rat at 5 mg/kg, iv measured up to 72 hrs by LC/MS analysis; assay type: ADME, organism-based; conditions: in vivo; procedure, shortened: as §1
[4] = biological target: Platelet-derived growth factor receptor alpha (Homo sapiens, UniProt P16234); experiment: Inhibition of recombinant cytoplasmic human GST-tagged PDGFRalpha expressed in baculovirus using poly (4:1 Glu, Tyr) peptide as substrate after 1 hr by ADP-Glo assay
Chain of Platelet-derived growth factor receptor alpha (P16234 whole entry, the tested form may be a part): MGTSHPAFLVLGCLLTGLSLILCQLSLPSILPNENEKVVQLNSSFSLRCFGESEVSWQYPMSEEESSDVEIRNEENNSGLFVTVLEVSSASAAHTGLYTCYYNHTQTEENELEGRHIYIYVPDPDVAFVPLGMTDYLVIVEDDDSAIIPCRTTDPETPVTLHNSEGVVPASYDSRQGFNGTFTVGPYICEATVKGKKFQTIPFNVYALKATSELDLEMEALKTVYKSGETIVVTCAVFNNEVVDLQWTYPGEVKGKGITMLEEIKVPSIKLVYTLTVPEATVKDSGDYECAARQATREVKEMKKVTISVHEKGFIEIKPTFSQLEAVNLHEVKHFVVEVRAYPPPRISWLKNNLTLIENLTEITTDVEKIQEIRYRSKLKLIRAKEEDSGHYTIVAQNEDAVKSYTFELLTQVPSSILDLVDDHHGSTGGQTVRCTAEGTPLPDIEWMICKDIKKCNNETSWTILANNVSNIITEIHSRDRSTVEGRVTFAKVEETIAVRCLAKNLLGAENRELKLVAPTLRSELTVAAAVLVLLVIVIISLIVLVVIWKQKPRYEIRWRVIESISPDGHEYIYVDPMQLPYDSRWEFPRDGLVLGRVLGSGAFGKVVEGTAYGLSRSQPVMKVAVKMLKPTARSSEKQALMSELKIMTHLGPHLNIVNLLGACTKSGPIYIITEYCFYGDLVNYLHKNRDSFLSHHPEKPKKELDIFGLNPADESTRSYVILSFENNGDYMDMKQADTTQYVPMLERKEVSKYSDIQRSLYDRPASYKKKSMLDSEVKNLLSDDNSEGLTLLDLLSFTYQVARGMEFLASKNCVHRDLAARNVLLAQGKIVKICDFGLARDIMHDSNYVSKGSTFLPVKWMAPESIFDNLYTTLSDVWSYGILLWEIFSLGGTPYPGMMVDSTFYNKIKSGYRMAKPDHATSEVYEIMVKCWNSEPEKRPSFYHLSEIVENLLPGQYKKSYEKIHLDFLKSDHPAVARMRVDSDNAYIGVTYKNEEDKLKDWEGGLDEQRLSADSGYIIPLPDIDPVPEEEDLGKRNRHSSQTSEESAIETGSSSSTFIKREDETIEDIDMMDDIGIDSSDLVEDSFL

[5] = biological target: Fibroblast growth factor receptor 1 (Homo sapiens, UniProt P11362); experiment: Inhibition of cytoplasmic recombinant human His-tagged FGFR1 (308 to 731 residues) expressed in baculovirus using tyr4 peptide as substrate after 1 hr by FRET-based Z'-Lyte assay
Chain of Fibroblast growth factor receptor 1 (P11362 whole entry, the tested form may be a part): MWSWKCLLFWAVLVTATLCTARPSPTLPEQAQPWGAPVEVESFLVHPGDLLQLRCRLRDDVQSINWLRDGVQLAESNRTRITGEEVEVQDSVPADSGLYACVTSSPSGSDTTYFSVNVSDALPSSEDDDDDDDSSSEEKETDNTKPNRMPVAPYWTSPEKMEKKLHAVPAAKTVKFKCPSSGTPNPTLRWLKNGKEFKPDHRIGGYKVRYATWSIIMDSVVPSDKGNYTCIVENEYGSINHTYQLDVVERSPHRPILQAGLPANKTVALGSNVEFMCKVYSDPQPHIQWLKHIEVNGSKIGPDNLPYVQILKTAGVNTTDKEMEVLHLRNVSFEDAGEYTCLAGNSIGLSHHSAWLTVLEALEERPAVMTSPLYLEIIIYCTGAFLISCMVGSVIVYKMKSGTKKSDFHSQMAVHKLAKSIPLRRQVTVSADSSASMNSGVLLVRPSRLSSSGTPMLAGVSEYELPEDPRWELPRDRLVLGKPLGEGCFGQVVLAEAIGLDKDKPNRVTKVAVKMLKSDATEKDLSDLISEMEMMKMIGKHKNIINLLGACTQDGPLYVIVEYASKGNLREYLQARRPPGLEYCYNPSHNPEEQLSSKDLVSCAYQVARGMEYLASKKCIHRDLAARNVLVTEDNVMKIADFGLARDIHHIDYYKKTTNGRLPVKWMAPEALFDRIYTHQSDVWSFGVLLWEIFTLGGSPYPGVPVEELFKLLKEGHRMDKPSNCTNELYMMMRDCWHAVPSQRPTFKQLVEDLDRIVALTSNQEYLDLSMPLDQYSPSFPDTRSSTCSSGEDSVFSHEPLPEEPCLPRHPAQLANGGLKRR

[6] = biological target: Cytoplasmic tyrosine-protein kinase BMX (Homo sapiens) (UniProt P51813); experiment: Inhibition of recombinant human BMX (M1 to H675 residues) expressed in bacterial expression system at 100 nM by KINOMEscan assay relative to control
Chain of Cytoplasmic tyrosine-protein kinase BMX (Homo sapiens) (P51813 whole entry, the tested form may be a part): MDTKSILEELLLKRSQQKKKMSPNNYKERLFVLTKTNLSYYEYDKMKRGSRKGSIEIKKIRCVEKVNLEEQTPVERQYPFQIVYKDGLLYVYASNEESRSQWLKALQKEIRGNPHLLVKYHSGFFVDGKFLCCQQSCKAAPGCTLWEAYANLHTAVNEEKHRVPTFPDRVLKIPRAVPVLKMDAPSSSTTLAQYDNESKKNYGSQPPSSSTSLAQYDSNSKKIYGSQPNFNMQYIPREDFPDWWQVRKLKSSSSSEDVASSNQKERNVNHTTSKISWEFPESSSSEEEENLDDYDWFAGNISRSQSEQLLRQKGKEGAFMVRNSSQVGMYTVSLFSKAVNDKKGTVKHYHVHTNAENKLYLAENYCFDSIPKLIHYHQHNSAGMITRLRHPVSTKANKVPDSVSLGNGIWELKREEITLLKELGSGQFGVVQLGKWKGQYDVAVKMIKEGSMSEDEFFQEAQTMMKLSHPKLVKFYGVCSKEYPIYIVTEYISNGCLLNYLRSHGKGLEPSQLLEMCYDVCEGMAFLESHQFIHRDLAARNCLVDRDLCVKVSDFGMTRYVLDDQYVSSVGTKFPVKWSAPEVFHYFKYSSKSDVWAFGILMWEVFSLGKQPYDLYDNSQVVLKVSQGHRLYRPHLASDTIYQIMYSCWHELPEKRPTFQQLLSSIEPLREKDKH

[7] = biological target: Tyrosine-protein kinase Lyn (Homo sapiens) (UniProt P07948); experiment: Inhibition of recombinant human LYN-A expressed in bacterial expression system at 100 nM by KINOMEscan assay relative to control
Chain of Tyrosine-protein kinase Lyn (Homo sapiens) (P07948 2-512 limits assumed): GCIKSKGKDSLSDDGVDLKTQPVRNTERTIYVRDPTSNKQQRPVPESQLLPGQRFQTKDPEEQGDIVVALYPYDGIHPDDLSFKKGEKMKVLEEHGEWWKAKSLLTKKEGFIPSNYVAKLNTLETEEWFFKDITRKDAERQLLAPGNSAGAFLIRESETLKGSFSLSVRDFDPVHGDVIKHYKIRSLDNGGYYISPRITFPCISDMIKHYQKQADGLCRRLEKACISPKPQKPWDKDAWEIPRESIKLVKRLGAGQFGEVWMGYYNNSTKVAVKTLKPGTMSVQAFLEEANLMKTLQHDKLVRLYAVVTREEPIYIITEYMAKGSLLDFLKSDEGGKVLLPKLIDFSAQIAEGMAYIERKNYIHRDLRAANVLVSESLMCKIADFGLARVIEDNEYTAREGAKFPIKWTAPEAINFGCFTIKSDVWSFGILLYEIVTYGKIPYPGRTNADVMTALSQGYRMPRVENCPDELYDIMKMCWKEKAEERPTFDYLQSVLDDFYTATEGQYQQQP

[8] = biological target: Ephrin type-A receptor 8 (Homo sapiens) (UniProt P29322); experiment: Inhibition of recombinant human EPHA8 (Q608 to C920 residues) expressed in bacterial expression system at 100 nM by KINOMEscan assay relative to control
Chain of Ephrin type-A receptor 8 (Homo sapiens) (P29322 whole entry, the tested form may be a part): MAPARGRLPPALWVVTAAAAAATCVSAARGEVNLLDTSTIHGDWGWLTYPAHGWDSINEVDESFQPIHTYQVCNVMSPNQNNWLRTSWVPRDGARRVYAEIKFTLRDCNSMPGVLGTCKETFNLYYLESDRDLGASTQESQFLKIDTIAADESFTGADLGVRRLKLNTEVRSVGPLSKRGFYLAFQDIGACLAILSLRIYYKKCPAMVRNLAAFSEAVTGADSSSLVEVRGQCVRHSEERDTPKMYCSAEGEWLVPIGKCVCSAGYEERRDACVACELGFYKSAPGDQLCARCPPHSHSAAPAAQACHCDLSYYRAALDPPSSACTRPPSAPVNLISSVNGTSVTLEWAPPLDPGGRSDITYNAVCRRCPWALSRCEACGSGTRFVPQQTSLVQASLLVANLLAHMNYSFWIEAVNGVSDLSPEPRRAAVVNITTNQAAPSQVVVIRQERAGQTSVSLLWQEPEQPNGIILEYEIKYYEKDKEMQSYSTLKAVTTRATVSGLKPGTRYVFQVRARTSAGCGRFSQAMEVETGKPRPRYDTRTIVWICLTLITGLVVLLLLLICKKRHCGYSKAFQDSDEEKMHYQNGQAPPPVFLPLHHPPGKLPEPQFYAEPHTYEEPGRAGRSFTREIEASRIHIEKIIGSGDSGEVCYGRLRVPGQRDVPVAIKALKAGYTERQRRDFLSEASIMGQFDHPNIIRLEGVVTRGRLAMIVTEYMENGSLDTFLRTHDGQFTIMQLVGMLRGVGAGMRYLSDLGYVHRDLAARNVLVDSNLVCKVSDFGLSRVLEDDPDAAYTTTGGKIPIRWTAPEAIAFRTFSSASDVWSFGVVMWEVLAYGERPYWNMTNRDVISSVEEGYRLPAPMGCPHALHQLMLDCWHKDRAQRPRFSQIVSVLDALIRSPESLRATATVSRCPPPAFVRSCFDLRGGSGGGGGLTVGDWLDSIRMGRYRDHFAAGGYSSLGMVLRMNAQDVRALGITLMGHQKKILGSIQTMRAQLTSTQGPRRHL

[9] = biological target: T1, Macrophage colony-stimulating factor 1 receptor (Mus musculus) (UniProt P09581); experiment: Inhibition of CSF1R phosphorylation in mouse RAW264.7 cells at 80 nM preincubated for 6 hrs followed by CSF1 stimulation for 20 mins by Western blot analysis relative to control; assay type: cell-based
T1 sequence (whole entry): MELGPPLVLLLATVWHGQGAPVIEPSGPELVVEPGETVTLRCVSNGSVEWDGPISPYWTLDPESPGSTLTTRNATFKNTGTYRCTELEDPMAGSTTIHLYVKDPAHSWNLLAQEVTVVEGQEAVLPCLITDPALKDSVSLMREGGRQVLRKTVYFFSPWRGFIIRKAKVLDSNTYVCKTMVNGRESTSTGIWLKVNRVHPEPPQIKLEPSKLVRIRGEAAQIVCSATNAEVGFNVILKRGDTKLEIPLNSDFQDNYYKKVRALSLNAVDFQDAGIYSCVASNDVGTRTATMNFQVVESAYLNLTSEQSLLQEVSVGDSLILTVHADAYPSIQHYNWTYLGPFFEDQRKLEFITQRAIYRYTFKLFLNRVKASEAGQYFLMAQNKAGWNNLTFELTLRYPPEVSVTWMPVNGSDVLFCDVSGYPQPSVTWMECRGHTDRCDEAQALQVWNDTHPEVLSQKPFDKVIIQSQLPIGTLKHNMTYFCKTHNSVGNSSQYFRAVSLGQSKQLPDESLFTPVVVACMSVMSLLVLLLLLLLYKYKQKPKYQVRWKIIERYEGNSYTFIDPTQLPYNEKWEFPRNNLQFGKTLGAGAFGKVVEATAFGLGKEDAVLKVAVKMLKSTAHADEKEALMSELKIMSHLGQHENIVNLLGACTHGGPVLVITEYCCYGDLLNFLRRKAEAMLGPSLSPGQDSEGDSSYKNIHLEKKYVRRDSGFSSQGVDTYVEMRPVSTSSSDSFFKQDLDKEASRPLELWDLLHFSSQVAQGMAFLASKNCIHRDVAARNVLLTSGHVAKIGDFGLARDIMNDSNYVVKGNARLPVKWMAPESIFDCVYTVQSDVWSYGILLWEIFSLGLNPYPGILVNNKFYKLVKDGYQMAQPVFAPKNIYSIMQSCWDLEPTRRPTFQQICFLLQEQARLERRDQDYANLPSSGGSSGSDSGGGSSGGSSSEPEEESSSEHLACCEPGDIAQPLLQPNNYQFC
Procedure, shortened: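 RAW264.7 cells were seeded, incubated overnight and treated 6 h with graded compound concentrations, then stimulated 20 min with CSF-1 (50 ng/mL). Lysates were run on 8−12% SDS-PAGE and immunoblotted for p-CSF1R (Tyr723), CSF1R, p-AKT, AKT and GAPDH. Bands were quantified and normalized to GAPDH. Mean ± SEM of at least three experiments.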

[10] = test system: RAW264.7; experiment: Downregulation of IL10 mRNA expression in mouse RAW264.7 cells after 48 hrs by qRT-PCR analysis relative to DMSO; assay type: functional, cell-based
Procedure, shortened: (§2)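 RAW264.7 macrophages were treated 48 h with compound at 0.08, 0.4 or 2.0 μM, or DMSO vehicle. Total RNA was extracted with TRIzol and transcripts were quantified by qRT-PCR using gene-specific primers. Run three times, each in triplicate.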

[11] = test system: RAW264.7; experiment: Downregulation of VEGFA mRNA expression in mouse RAW264.7 cells after 48 hrs by qRT-PCR analysis relative to DMSO; assay type: functional, cell-based; procedure, shortened: as §2
[12] = test system: RAW264.7; experiment: Inhibition of protumorigenic potential of mouse RAW264.7 cells assessed as abrogation of human LNCAP cell growth enhancement of macrophages at 0.08 uM co-cultured for 48 hrs by CCK8 assay relative to control; assay type: functional; conditions: RAW264.7, 48 h
Procedure, shortened: (§3)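 LNCaP cells, (2−4) × 10^5, were seeded in the lower transwell chamber. After 2 h, (1−2) × 10^6 RAW264.7 cells were added in a 0.4 μm insert. Compound at 0.016–2.0 μM was added to the top chamber and cells were cocultured 48 h at 37 °C. LNCaP cells were then imaged and counted by CCK8. Run three times, each in triplicate.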

[13] = test system: RAW264.7; experiment: Inhibition of protumorigenic potential of mouse RAW264.7 cells assessed as abrogation of human LNCAP cell growth enhancement of macrophages at 2 uM co-cultured for 48 hrs by CCK8 assay relative to control; assay type: functional; conditions: RAW264.7, 48 h; procedure, shortened: as §3
[14] = organism: Homo sapiens; experiment: Selectivity ratio of IC50 for recombinant human His-tagged FLT3 (564 to 958 residues) expressed in baculovirus to IC50 for recombinant human His-tagged CSF1R cytoplasmic domain (538 to 910 residues) expressed in baculovirus

## CCC(=O)N1CC[C@H](N2C(=O)N(c3cc(OC)ccc3Cl)Cc3cnc(Nc4ccc(N5CCN(C6COC6)CC5)c(C)c4)nc32)C1
[1]
  IC50: 0.003 µM
[2]
  AUC(0-inf): 2910 ng·h/mL
[3]
  half-life: 1.08 h
[4]
  IC50: 0.074 µM
[5]
  IC50: 0.01 µM
[6]
  inhibition: > 90%
[7]
  inhibition: > 90%
[8]
  inhibition: > 90%
[9]
  inhibition: 50%
[10]
  Activity: Dose-dependent effect
[11]
  Activity: Dose-dependent effect
[12]
  inhibition at 0.08 µM: 70%
[13]
  inhibition at 2 µM: 94.6%
[14]
  Ratio IC50: 10 to 35
